Screening results: PubChem BioAssay, several laboratories
Rows were chosen to be rich in hits. Some 3.1% of all compounds tested hit in one or more screens of this group.
core dimer inh: HCV core protein dimerization inhibition; TR-FRET GST/Flag-core106 dimerization, 1536-well; inhibition, % at 5 µM; hit rate 0.33% among 300,000;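 active = inhibition above the mean of all tested compounds plus 3 SD, set per screening campaign, cut at about 45% in these data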
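Material: GST/Flag-tagged HCV core106 proteins. Incubation: 4 h, 22.5 °C incubation. Read-out basis: inhibition (%) from 671 over 617 nm ratio. Measured by: TR-FRET, excitation 340 nm, emission 617 and 671 nm.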
PP1 inh: counter-screen for PP5 inhibitors: inhibitors of human PP1-alpha; purified PP1alpha, OMFP fluorescence; inhibition, % at 6.7 µM; hit rate 0.9% among 320,000;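 active = inhibition above the mean inhibition of all tested compounds plus 3 SD, computed separately for each screening campaign, cut at about 15% in these data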
Target sequence (P62136 whole entry, looked up): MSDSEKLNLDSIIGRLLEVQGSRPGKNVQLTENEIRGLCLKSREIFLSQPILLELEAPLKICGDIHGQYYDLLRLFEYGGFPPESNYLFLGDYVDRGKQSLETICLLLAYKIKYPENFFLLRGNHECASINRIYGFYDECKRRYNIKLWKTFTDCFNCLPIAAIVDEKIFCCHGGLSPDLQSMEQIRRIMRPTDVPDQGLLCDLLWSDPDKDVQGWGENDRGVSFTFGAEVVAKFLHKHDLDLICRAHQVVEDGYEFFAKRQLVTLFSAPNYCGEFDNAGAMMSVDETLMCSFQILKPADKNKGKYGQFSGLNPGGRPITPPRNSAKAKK
PP5 primary: blocks human protein phosphatase 5 activity. P53041. purified PP5c, OMFP substrate fluorescence. inhibition, % at 6.7 µM. hit rate 0.18% among 320,000;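 active = inhibition above the campaign's mean inhibition across all tested compounds plus 3 SD, cut at about 9.5% in these data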;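 note: 0% = DMSO only and 100% = 100 µM cantharidin control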
NadD block: blocks S. aureus nicotinate mononucleotide adenylyltransferase; AID 602399; inhibition, % at 20 µM; hit rate 0.78% among 360,000; purified NadD enzyme, colorimetric absorbance read-out; in the data active = inhibition above about 26%
Fh CTSL1 inh: blocks F. hepatica cathepsin L1 in PFM18AAP counter-screen; AID 1906; hit rate 0.49% among 300,000; inhibition, % at 5.96 µM; recombinant F. hepatica cathepsin L1, Z-Leu-Arg-MCA fluorescence;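 active = inhibition above the mean of all tested compounds plus 3 SD, set per screening campaign, cut at about 17% in these data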;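 note: 0% = plate median of test compound wells and 100% = 1 µM Z-Phe-Ala-diazomethylketone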
Myeloid diff MLP: myeloid differentiation induction; hit rate 1% among 360,000; calls only at 10 µM; ER-HoxA9 myeloid progenitors, lysozyme-GFP differentiation, flow cytometry; AID 624256;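 active = normalized GFP-positive differentiation at or above the plate's own cutoff, the solvent-only control mean plus 3 SD; inconclusive = no clear call, values can overlap the other calls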;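 note: cells exposed to compound for four days before flow analysis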
Numbers without * were called inactive.

How did CCOC(=O)c1c(NC(C)=O)sc2c1CCC(C=NCCCN(CC)CC)=C2Sc1ccccc1 do in these assays?
core dimer inh: 1; PP1 inh: 6; PP5 primary: -1; NadD block: 10; Fh CTSL1 inh: -2; Myeloid diff MLP: active

What do the screens show for `O=c1c(CO)cc(CO)cc(CO)c1O`?
core dimer inh: -7; PP1 inh: 8; PP5 primary: 8; NadD block: 4; Fh CTSL1 inh: 1; Myeloid diff MLP: inactive

What do the screens show for `COc1ccc(NC(=O)CSc2nnc(-c3ccco3)c(-c3ccco3)n2)cc1OC`?
core dimer inh: 26; PP1 inh: 6; PP5 primary: 4; NadD block: -1; Fh CTSL1 inh: 4; Myeloid diff MLP: inactive

What do the screens show for `O=[N+]([O-])c1ccc(/C=N\NS(=O)(=O)c2ccc(F)cc2)o1`?
core dimer inh: -7; PP1 inh: 4; PP5 primary: 3; NadD block: -7; Fh CTSL1 inh: 20*; Myeloid diff MLP: inactive

Results for Cc1ccc(C)c(S(=O)(=O)N2C(=S)NC(=O)C2C(C)C)c1 (centres undefined) ?
core dimer inh: -12; PP1 inh: 3; PP5 primary: 1; NadD block: -5; Fh CTSL1 inh: 17*; Myeloid diff MLP: inactive

How did CSCCC(NS(=O)(=O)c1ccc2c(c1)oc(=O)n2C)C(=O)NC1CCN(Cc2ccccc2)CC1 (centres undefined) do in these assays?
core dimer inh: -1; PP1 inh: 0; PP5 primary: 3; NadD block: -5; Fh CTSL1 inh: 41*; Myeloid diff MLP: inactive

What do the screens show for `O=C(Nc1cccc(S(=O)(=O)N2CCOCC2)c1)c1c2c(nc3ccccc13)CCC2`?
core dimer inh: 74*; PP1 inh: 13; PP5 primary: -1; NadD block: 5; Fh CTSL1 inh: -3; Myeloid diff MLP: inactive

Results for COc1ccc(NS(=O)(=O)c2ccc3nc(COc4ccc5ccccc5c4)[nH]c3c2)cc1 ?
core dimer inh: 14; PP1 inh: 5; PP5 primary: 5; NadD block: 30; Fh CTSL1 inh: -3; Myeloid diff MLP: inactive

How did CC1CCN(S(=O)(=O)c2ccc(NC(=O)Cn3nnc(-c4ccccc4)n3)cc2)CC1 do in these assays?
core dimer inh: 0; PP1 inh: 17*; PP5 primary: 1; NadD block: 7; Fh CTSL1 inh: 0; Myeloid diff MLP: inactive

How did CC1(C(=O)NCc2ccc3c(c2)OCO3)CCN1C(=O)CCc1ccc(Cl)cc1Cl (centres undefined) do in these assays?
NadD block: -5; Myeloid diff MLP: inactive

How did COc1cccc(OCc2cc(C(=O)N(C)Cc3nccn3C)no2)c1 do in these assays?
core dimer inh: 2; PP1 inh: -3; PP5 primary: 0; NadD block: 3; Fh CTSL1 inh: 0; Myeloid diff MLP: inactive

What do the screens show for `CCNc1nc(NC(C)C)nc(NS(=O)(=O)c2ccc(N)cc2)n1`?
core dimer inh: 1; PP1 inh: -1; PP5 primary: 1; NadD block: -1; Fh CTSL1 inh: -3; Myeloid diff MLP: active

How did COc1cc(NC(=O)CN(C)S(=O)(=O)c2ccc(-c3ccc(=O)[nH]n3)s2)cc(OC)c1 do in these assays?
core dimer inh: 22; PP1 inh: 7; PP5 primary: 2; NadD block: 10; Fh CTSL1 inh: 2; Myeloid diff MLP: inactive

Results for CCn1c2ccccc2c2cc(NC(=O)c3cccc(OC)c3OC)ccc21 ?
core dimer inh: 11; PP1 inh: -1; PP5 primary: 4; NadD block: -6; Fh CTSL1 inh: -2; Myeloid diff MLP: active

How did COc1cc(Br)cc(/C=C/c2ccc3cccc(O)c3n2)c1OC do in these assays?
core dimer inh: -12; PP1 inh: 13; PP5 primary: 2; NadD block: 4; Fh CTSL1 inh: 7; Myeloid diff MLP: inactive

What do the screens show for `O=C(Cn1nc(-c2ccccc2)ccc1=O)Nc1ccc(NC(=O)c2ccccn2)cc1`?
core dimer inh: 5; PP1 inh: -2; PP5 primary: 1; NadD block: 9; Fh CTSL1 inh: 6; Myeloid diff MLP: inactive

Results for O=C(Nc1ccc(C(F)(F)F)cc1)c1csc(-c2ccncc2)n1 ?
core dimer inh: 1; PP1 inh: 1; PP5 primary: 2; NadD block: -4; Fh CTSL1 inh: -1; Myeloid diff MLP: inactive

How did CC(C)n1cnc2c(N(C)c3ccccc3)nc(N(CCN(C)C)Cc3ccccc3)nc21 do in these assays?
core dimer inh: -17; PP1 inh: -2; PP5 primary: 3; NadD block: -5; Fh CTSL1 inh: 0; Myeloid diff MLP: active

How did O=C1CSC(=S)N1/N=C/c1ccc2c(c1)OCCO2 do in these assays?
core dimer inh: 2; PP1 inh: -2; PP5 primary: -1; NadD block: 4; Fh CTSL1 inh: 2; Myeloid diff MLP: inactive

Results for O=S1(=O)CC(N2CCN(CCO)CC2)CN1Cc1cn(Cc2ccc(C(F)(F)F)cc2)nn1 (centres undefined) ?
NadD block: -9; Myeloid diff MLP: inactive

What do the screens show for `CCCn1c(CN2CCN(C(C)=O)CC2)nc2cc(S(=O)(=O)N(C)C)ccc21`?
core dimer inh: -9; PP1 inh: -6; PP5 primary: -5; NadD block: -4; Fh CTSL1 inh: -1; Myeloid diff MLP: inactive

Results for CCCCNC(=O)CCCn1c(=O)[nH]c2ccc(Br)cc2c1=O ?
core dimer inh: 0; PP1 inh: -2; PP5 primary: 2; NadD block: -1; Fh CTSL1 inh: 2; Myeloid diff MLP: active

Results for N/C(=N\OC(=O)CCC(=O)O)c1ncc(C(F)(F)F)cc1Cl ?
core dimer inh: -4; PP1 inh: 1; PP5 primary: 1; NadD block: 9; Fh CTSL1 inh: -5; Myeloid diff MLP: active

How did CC1CCN(CC(=O)Nc2ccc(S(=O)(=O)N3CCC(C)CC3)cc2)CC1 do in these assays?
core dimer inh: 2; PP1 inh: -1; PP5 primary: 3; NadD block: -6; Fh CTSL1 inh: -4; Myeloid diff MLP: inactive

What do the screens show for `COc1ccc(CN2CCN(S(=O)(=O)c3ccc(NC(C)=O)cc3)CC2)c(OC)c1OC`?
core dimer inh: -6; PP1 inh: 3; PP5 primary: -1; NadD block: -12; Fh CTSL1 inh: 1; Myeloid diff MLP: active

How did C=CCSc1nnc(N2C(=O)C(O)=C(C(=O)c3ccco3)C2c2ccccc2F)s1 (centres undefined) do in these assays?
core dimer inh: -4; PP1 inh: 15; PP5 primary: 1; NadD block: 7; Fh CTSL1 inh: 1; Myeloid diff MLP: active

Results for COc1ccc(C(CNC(=O)c2cccc(NC(=O)c3cccs3)c2)N2CCCC2)cc1 (centres undefined) ?
PP1 inh: -3; PP5 primary: 3; NadD block: 2; Myeloid diff MLP: inactive

What do the screens show for `Cc1cc(C)cc(NS(=O)(=O)c2ccc3[nH]c(=O)ccc3c2)c1`?
NadD block: -2; Myeloid diff MLP: inactive

How did COC(=O)[C@]12CCCCC=C1N(Cc1ccccc1)C(=O)[C@H](CC(=O)NCc1ccc(OC)c(OC)c1)C2 do in these assays?
NadD block: -1; Myeloid diff MLP: inactive

How did S=C(NCCN(C1CCCCC1)C1CCCC1)Nc1cccc(Cl)c1 do in these assays?
core dimer inh: -5; PP1 inh: 4; PP5 primary: -3; NadD block: 0; Fh CTSL1 inh: 0; Myeloid diff MLP: active

What do the screens show for `Nc1ccc2c3c(cccc13)CC2`?
core dimer inh: -8; PP1 inh: 8; PP5 primary: 0; NadD block: 11; Fh CTSL1 inh: -1; Myeloid diff MLP: active

What do the screens show for `O=C1c2ccccc2-c2onc3ccc(N4CCCC4)c1c23`?
NadD block: 11; Myeloid diff MLP: active
